Among the data in ChEMBL document CHEMBL5331144, “Design, Synthesis, and Biological Evaluation of 2-Hydroxy-4-phenylthiophene-3-carbonitrile as PD-L1 Antagonist and Its Comparison to Available Small Molecular PD-L1 Inhibitors” (J Med Chem, 2023) are Drug uptake, Activity and inhibition values, retold here.

Active and inactive are the calls of the source. The rule behind the calls is not given here.

A short description of data set [1]: Ex vivo biodistribution in formalin fixed paraffin embedded tumor of human ES2 cells expressing PD-L1 by immunohistochemistry staining based analysis relative to control. The class given is ADME, Neoplasm. The following applies: es-2. In short, it runs like this: (§1)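 FFPE xenograft tumours (ES2 or H358, PD-L1+/– knockout pairs) cut to 4 μm, deparaffinized at 60 °C with xylene, rehydrated, citrate pH 6.0 heat retrieval. Autoradiography: 30 min incubation with freshly formulated 18F-tracer at 0.2 MBq/mL, washed with cold PBS and water, dried, phosphor-plate exposure and quantification. Adjacent sections stained by IHC with anti-PD-L1 (5 μg/mL, clone 28-8, 60 min), DAB, hematoxylin counterstain.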

Data set [2] can be described thus: Ex vivo biodistribution in snap-frozen human tonsils overexpressing PD-L1 by autoradiography. The data set is classed as ADME, Tonsil. In short, it runs like this: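 Snap-frozen human tonsil sections, 10 min cold acetone, then 30 min incubation with freshly formulated 18F-tracer at 0.2 MBq/mL. Washed twice with cold PBS and once with water, dried, exposed to phosphor plates and quantified by phosphor imaging.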

A short description of data set [3]: Ex vivo drug localization in peripheral part of formalin fixed paraffin embedded tumor of human NCI-H358 cells expressing PD-L1 by immunohistochemistry staining based analysis. The class given is ADME, tissue-based, Neoplasm. The essentials: as §1
Data set [4] is described as follows: Ex vivo biodistribution in formalin fixed paraffin embedded tumor of human NCI-H358 cells expressing PD-L1 by immunohistochemistry staining based analysis relative to control. The data set is classed as ADME, Neoplasm. In short, it runs like this: as §1
The test system of a further data set is Jurkat. The data set is described as follows: Cytotoxicity against human Jurkat T cells overexpressing PD-1 with luciferase reporter under the control of NFAT promoter at higher concentration incubated for 48 hrs by redox dye mix based analysis. The class given is toxicity, cell-based. In short, it runs like this:
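Jurkat PD-1 effector cells (PD-1 overexpressing, luciferase reporter under NFAT promoter), 5000 cells/well, grown in RPMI 1640 with 10% FBS and 2 mM L-glutamine. Exposed 48 h to increasing compound concentrations, with DMSO held constant; DMSO alone as control. Values are mean ± SD of at least three independent experiments.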
For orientation: In a reporter assay the amount or activity of a reporter protein is the signal.

For data set [5], the target named is Programmed cell death protein 1/Programmed cell death 1 ligand 1 (Homo sapiens) (UniProt Q15116+Q9NZQ7). The data set is described as follows: Inhibition of human PD-1/PD-L1 interaction assessed as induction of PD-L1 dimerization at 1:1 molar ratio by 1H-15N HMQC NMR analysis. The class given is protein-complex assay. In short, it runs like this:
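Recombinant human PD-L1 (residues 18–134), expressed in E. coli BL21(DE3), refolded and purified by SEC in PBS pH 7.4. 1D and 2D NMR spectra recorded for apo protein and with ligand at 1:1 molar ratio.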

Turning to `N#Cc1c(-c2ccc([18F])cc2)csc1OCc1ccc(CN)cc1`, the Drug uptake result in data set [1] was “Not Active”; in data set [2], “Active”; in data set [3] it was “Active”; in data set [4] it was 40%.
As to `Cc1c(COc2cc(OCc3cccc(C#N)c3)c(CN3C[C@@H]([18F])C[C@@H]3C(=O)O)cc2Cl)cccc1-c1ccc2c(c1)OCCO2`, the Drug uptake result was “Active” in data set [2], “Active” in data set [3] and 40% in data set [4].
Turning to `Cc1c(COc2cc(OCc3cccc(C#N)c3)c(CN3C[C@@H](F)C[C@@H]3C(=O)O)cc2Cl)cccc1-c1ccc2c(c1)OCCO2`, the Activity result in the data set with Jurkat is recorded as “Toxic”.
Take `Cc1c(COc2cc(OCc3cccc(C#N)c3)c(CN3C[C@H](O)C[C@@H]3C(=O)O)cc2Cl)cccc1-c1ccc2c(c1)OCCO2`: the Activity result with Jurkat is on record as “Toxic”. In addition, the inhibition entry in data set [5] was “Active”.
The matching figures for `N#Cc1c(-c2ccc(F)cc2)csc1OCc1ccc(CN)cc1`: “Toxic” and “Active”.
